Experimental data from different studies.
Lines come from different studies, so protocols differ.
HTR3A: 5-hydroxytryptamine receptor 3A (HTR3A, Homo sapiens, UniProt P46098)
ACKR3: Atypical chemokine receptor 3 (ACKR3, Homo sapiens, UniProt P25106)
SLC18A2: Synaptic vesicular amine transporter (SLC18A2, Homo sapiens, UniProt Q05940)
gag-pol reverse transcriptase: Gag-Pol polyprotein, reverse transcriptase (gag-pol, Human immunodeficiency virus 1, UniProt P03366)
LATS1: Serine/threonine-protein kinase LATS1 (LATS1, Homo sapiens, UniProt O95835)
CA1: Carbonic anhydrase 1 (CA1, Homo sapiens, UniProt P00915)
UGT1A4: UDP-glucuronosyltransferase 1A4 (UGT1A4, Homo sapiens, UniProt P22310)

`NC(=O)c1nnn(Cc2cc(Cl)c(C(=O)c3ccc(Cl)cc3)c(Cl)c2)c1N` has an IC50 of 4.35 µM (HTR3A; ion current).
`Nc1ccc(S(=O)(=O)c2ccc(N)cc2)cc1` has an IC50 of 15 µM (Carbonic anhydrase 2 (CA2, Homo sapiens, UniProt P00918); enzyme activity, inhibitor, absorbance; pH 7.4).
`CC(C)(C)NC(=O)C1CCN(Cc2cccc(/N=N/c3cccc(F)c3)c2)CC1` gave an IC50 of 2 µM (ACKR3; ligand displacement, BRET).
`COc1cc2c(cc1OC)[C@H]1C[C@@H](OC(=O)[C@@H](N)C(C)C)[C@H](CC(C)C)CN1CC2` gave an IC50 of 0.53 µM (SLC18A2; transporter uptake, inhibitor, radiometric; cell membranes).
With `CC(C)(C)NC(=O)C1CCN(Cc2cccc(NC(=O)c3ccc(F)cc3)c2)CC1` the IC50 was 0.0631 µM (ACKR3; ligand displacement, BRET).
For `CCOC(=O)c1c(N(CC)CC)c2c([nH]c1=O)CCC2`, the IC50 was over 100 µM (gag-pol reverse transcriptase; enzyme activity, inhibitor).
The IC50 of `Clc1ccc(C2(c3ccc(-c4cn[nH]c4)cc3)CCNCC2)cc1` is reported as 8.87 µM (LATS1; target engagement in cells, BRET).
For `C=CCCCNc1c2c([nH]c(=O)c1C(=O)OCC)CCC2`, the IC50 was over 100 µM (gag-pol reverse transcriptase; enzyme activity, inhibitor).
With `Cc1cncc(CN2CCC(=C3c4ccc(Cl)cc4CCc4cccnc43)CC2)c1` the IC50 was 14.7 µM (CA1; enzyme activity, inhibitor, absorbance; pH 7.4).
`CC(C)Nc1cccnc1N1CCN(C(=O)c2cc3cc(NS(C)(=O)=O)ccc3[nH]2)CC1` gave an IC50 of 4.04 µM (SLC18A2; transporter uptake, inhibitor).
For `CCOC(=O)c1c(NC)c2c([nH]c1=O)CCC2`, the IC50 was over 100 µM (gag-pol reverse transcriptase; enzyme activity, inhibitor).
The IC50 of `Cc1cc(-c2ccnc3[nH]cc(F)c23)cc(F)c1[C@@]1(O)[C@H](C)CN(C2COC2)C[C@@H]1C` is reported as 0.0059 µM (LATS1; enzyme activity, inhibitor, radiometric).
With `[H]/N=C(/N)c1ccc(NCc2nc3cc(C(=O)N(CCC(=O)O)c4ccccn4)ccc3n2C)cc1` the IC50 was 1.7 µM (Plasminogen (PLG, Homo sapiens, UniProt P00747); enzyme activity, inhibitor, absorbance).
The IC50 of `OC1(c2ccc(-c3ccnc4[nH]cc(F)c34)cc2)CCCNCC1` (stereo not drawn) is reported as 7.09 µM (LATS1; target engagement in cells, BRET).
For `COc1cc2nc(N3CCN(C(=O)c4ccco4)[C@H]4CCCC[C@H]43)nc(N)c2cc1OC` (racemic), the IC50 was 0.146 µM (SLC18A2; transporter uptake, inhibitor).
`Cn1cc2c(C(=O)O)ccc(NS(=O)(=O)c3ccc(OCC4CCC4)c(Cl)c3)c2n1` gave an IC50 of over 200 µM (cGMP-dependent 3',5'-cyclic phosphodiesterase (PDE2A, Homo sapiens, UniProt O00408); enzyme activity).
For `CCOC(=O)c1c(NC(CC)CO)c2c([nH]c1=O)CCC2` (stereo not drawn), the IC50 was over 100 µM (gag-pol reverse transcriptase; enzyme activity, inhibitor).
For `C=CCn1c(=O)c2cnc(Nc3ccc(N4CCN(C)CC4)cc3)nc2n1-c1ccc2c(n1)[C@@](O)(CC)CC2`, the IC50 was 10 µM (Cytochrome P450 2C19 (CYP2C19, Homo sapiens, UniProt P33261); enzyme activity, inhibitor).
The IC50 of `CNC(=O)c1ccccc1Sc1ccc2c(/C=C/c3ccccn3)n[nH]c2c1` is reported as 8.2 µM (SLC18A2; transporter uptake, inhibitor).
`Cc1cc(-c2ccnc3[nH]cc(F)c23)cc(F)c1[C@@]1(O)[C@H](C)CN(C(=O)CN)C[C@@H]1C` gave an IC50 of 0.0018 µM (LATS1; enzyme activity, inhibitor, radiometric).
`O=C(O[C@H]1CN2CCC1CC2)N1CCc2ccccc2[C@@H]1c1ccccc1` gave an IC50 of 5.7 µM (SLC18A2; transporter uptake, inhibitor).
The IC50 of `O=C1/C(=C/c2ccc3ccccc3c2O)NC(=S)N1c1ccccc1` is reported as 0.197 µM (Receptor tyrosine-protein kinase erbB-2 (ERBB2, Homo sapiens, UniProt P04626); enzyme activity, inhibitor, ELISA).
`COc1cc2c(N)nc(N3CCN(C(=O)OCC(C)(C)O)CC3)nc2c(OC)c1OC` gave an IC50 of 0.022 µM (SLC18A2; transporter uptake, inhibitor).
`Cc1cc(-c2ccnc3[nH]cc(F)c23)ccc1[C@@]1(O)[C@H](C)CNC[C@@H]1C` has an IC50 of 0.078 µM (LATS1; target engagement in cells, BRET).
For `O=C1CC2(CCCC2)CC(=O)N1CCCCN1CCN(c2ncccn2)CC1`, the IC50 was 2.19 µM (SLC18A2; transporter uptake, inhibitor).
With `NC/C(=C\F)COc1cccc(Cn2c(=S)[nH]c(=O)c3[nH]cnc32)c1` the IC50 was over 30 µM (Diamine oxidase [copper-containing] (AOC1, Homo sapiens, UniProt P19801); enzyme activity, inhibitor).
With `CCOC(=O)c1c(NCCCCN)c2c([nH]c1=O)CCC2` the IC50 was over 100 µM (gag-pol reverse transcriptase; enzyme activity, inhibitor).
`OC(Cn1cncn1)(Cn1cncn1)c1ccc(F)cc1F` gave an IC50 of 11.1 µM (CA1; enzyme activity, inhibitor, absorbance; pH 7.4).
For `CNCCC(Oc1ccc(C(F)(F)F)cc1)c1ccccc1` (stereo not drawn), the IC50 was 2.75 µM (SLC18A2; transporter uptake, inhibitor).
The IC50 of `CC(=O)N1C[C@@H](C)[C@](O)(c2c(C)cc(-c3ccnc4[nH]cc(F)c34)cc2F)[C@@H](C)C1` is reported as 0.0067 µM (LATS1; enzyme activity, inhibitor, radiometric).
With `CC(C)[C@H](N)C(=O)OCCOCn1cnc2c(=O)[nH]c(N)nc21` the IC50 was 12.8 µM (CA1; enzyme activity, inhibitor, absorbance; pH 7.4).
`C[C@@H]1CNC[C@H](C)[C@@]1(O)c1ccc(-c2ccnc3[nH]cc(F)c23)cc1` has an IC50 of 0.011 µM (LATS1; enzyme activity, inhibitor, radiometric).
The IC50 of `CC1=C(/C=C/C(C)=C/C=C/C(C)=C\C(=O)O)C(C)(C)CCC1` is reported as 8.47 µM (CA1; enzyme activity, inhibitor, absorbance; pH 7.4).
For `CCOC(=O)c1c(NCCC2CC2)c2c([nH]c1=O)CCC2`, the IC50 was over 100 µM (gag-pol reverse transcriptase; enzyme activity, inhibitor).
For `CC(C)=CCC/C(C)=C/CC/C(C)=C/Cc1c(O)cc(C)c(C(=O)O)c1O`, the IC50 was 1.61 µM (Sodium channel protein type 2 subunit alpha (SCN2A, Homo sapiens, UniProt Q99250); ion current, inhibitor, patch clamp).
The IC50 of `CN1CCC(CNc2ccc3ncc(-c4cccc(OC(F)(F)F)c4)n3n2)CC1` is reported as 3.48 µM (HTR3A; ion current).
`CN(C/C=C/C#CC(C)(C)C)Cc1cccc2ccccc12` has an IC50 of 30.3 µM (CA1; enzyme activity, inhibitor, absorbance; pH 7.4).
With `CCCCNc1c2c([nH]c(=O)c1C(=O)OCC)CCC2` the IC50 was over 100 µM (gag-pol reverse transcriptase; enzyme activity, inhibitor).
`C[C@@H]1CC[C@@]2(OC1)O[C@H]1C[C@H]3[C@@H]4CC[C@H]5C[C@@H](O)CC[C@]5(C)[C@H]4CC(=O)[C@]3(C)[C@H]1[C@@H]2C` has an IC50 of 2.3 µM (UGT1A4; enzyme activity, inhibitor).
`OC1(c2ccc(-c3ccnc4[nH]cc(F)c34)cc2)CCNCC1` has an IC50 of 0.0029 µM (LATS1; enzyme activity, inhibitor, radiometric).
For `C[C@H]1[C@H](C)CC[C@]2(C(=O)O)CC[C@]3(C)C(=CC[C@@H]4[C@@]5(C)C[C@@H](O)[C@H](O)C(C)(C)[C@@H]5CC[C@]43C)[C@H]12`, the IC50 was 2.66 µM (UGT1A4; enzyme activity, inhibitor; human, liver microsomes).
`CCOC(=O)N1CCC(=C2c3ccc(Cl)cc3CCc3cccnc32)CC1` has an IC50 of 11.9 µM (CA1; enzyme activity, inhibitor, absorbance; pH 7.4).
`CCCCCCCCCC(=O)CC(=O)Nc1ccccc1` gave an IC50 of 1.1 µM (Transcriptional activator protein LasR (lasR, Pseudomonas aeruginosa, UniProt P25084); reporter gene, antagonist).
`CCCCCCNc1c2c([nH]c(=O)c1C(=O)OCC)CCC2` has an IC50 of over 100 µM (gag-pol reverse transcriptase; enzyme activity, inhibitor).
For `C[C@H]1c2cccc(O)c2C(=O)C2=C(O)[C@]3(O)C(=O)C(C(N)=O)=C(O)[C@@H](N(C)C)[C@@H]3[C@@H](O)[C@@H]21`, the IC50 was 12.6 µM (CA1; enzyme activity, inhibitor, absorbance; pH 7.4).
